Source: ChEMBL document CHEMBL1773010, “Cytotoxic and apoptosis-inducing activities of limonoids from the seeds of Azadirachta indica (neem)” (J Nat Prod, 2011)

Columns and labels:
Format in all cases: functional, cell-based
[1] = Cytotoxicity against human AZ-521 cells assessed as cell viability after 48 hrs by MTT assay; conditions: AZ-521, 48 h
In short: (§1)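 Cells seeded at 3 × 10^3 per well and exposed to compounds from 1 × 10^-4 to 1 × 10^-6 M for 48 h. MTT was then added for 3 h, formazan dissolved in 0.04 M HCl in 2-propanol, and absorbance read at 570 nm against 630 nm. IC50 is the concentration giving 50% growth inhibition, from triplicate assays.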

[2] = tested on: SK-BR-3; test: Cytotoxicity against human SK-BR-3 cells assessed as cell viability after 48 hrs by MTT assay; conditions: SK-BR-3, 48 h; in short: as §1
[3] = tested on: A549; test: Cytotoxicity against human A549 cells assessed as cell viability after 48 hrs by MTT assay; conditions: A549, 48 h; in short: as §1
[4] = tested on: HL-60; test: Cytotoxicity against human HL60 cells assessed as cell viability after 48 hrs by MTT assay; conditions: HL-60, 48 h; in short: as §1
[5] = Cytotoxicity against human CRL1579 cells assessed as cell viability after 48 hrs by MTT assay; in short: as §1

| Compound | IC50 [1] | IC50 [2] | IC50 [3] | IC50 [4] | IC50 [5] |
| --- | --- | --- | --- | --- | --- |
| CC=C(C)C(=O)O[C@@H]1[C@@H]2OC[C@]3(C)[C@H](OC(C)=O)C[C@H](O)[C@](C)([C@H]4CC[C@@](C)([C@@H](C)[C@H]5COC(=O)C5)C[C@]14C)[C@@H]23 | > 20 µM | > 20 µM | > 20 µM | > 20 µM | > 20 µM |
| CCC(C)C(=O)O[C@H]1C[C@@H](OC(C)=O)[C@@]2(C(=O)OC)CO[C@H]3[C@@H](O)[C@@](C)([C@]45O[C@@]4(C)C4CC5O[C@@H]5C[C@@H](OC)C[C@]45O)[C@@H]4[C@@H](C(=O)OC)OC[C@@]14[C@@H]32 (some centres undefined) | > 20 µM | > 20 µM | > 20 µM | > 20 µM | > 20 µM |
| O=c1[nH]cc(F)c(=O)[nH]1 [FLUOROURACIL] | > 20 µM | > 20 µM | > 20 µM | 9.1 µM | > 20 µM |
| C/C=C(/C)C(=O)O[C@H]1C[C@@H](OC(C)=O)[C@@]2(C)CO[C@H]3[C@H]4O[C@@H]5CC(=O)C(C)=C5[C@@]4(C)[C@H](CC(=O)OC)[C@]1(C)[C@@H]32 | > 20 µM | > 20 µM | > 20 µM | > 20 µM | > 20 µM |
| CC(=O)O[C@@H]1C[C@H]2C(C)(C)C(=O)C=C[C@]2(C)[C@H]2CC[C@]3(C)C(=CC(=O)[C@H]3C3=CCOC3=O)[C@@]21C [AZADIRADIONOLIDE] | > 20 µM | 11.5 µM | > 20 µM | > 20 µM | > 20 µM |
| CC(=O)O[C@@H]1C[C@H]2C(C)(C)C(=O)C=C[C@]2(C)[C@H]2CC[C@]3(C)C(=CC(=O)O[C@]3(O)c3ccoc3)[C@@]21C [NIMOLICINOL] | > 20 µM | > 20 µM | > 20 µM | > 20 µM | > 20 µM |
| COC(=O)C[C@H]1[C@]2(C)C3=C(C)[C@H](c4ccoc4)C[C@H]3O[C@@H]2[C@@H]2OC[C@]3(C)[C@H](OC(C)=O)C[C@H](OC(=O)/C=C/c4ccccc4)[C@@]1(C)[C@@H]23 [OHCHININ ACETATE] | > 20 µM | > 20 µM | > 20 µM | 9.9 µM | > 20 µM |
| CC(=O)O[C@@H]1C[C@H]2C(C)(C)C(=O)C=C[C@]2(C)[C@H]2CC[C@]3(C)OC(=O)C=C3[C@@]21C | > 20 µM | > 20 µM | > 20 µM | > 20 µM | > 20 µM |
| CC1(C)C(=O)C=C[C@]2(C)[C@H]3CC[C@]4(C)C(=CC(=O)[C@H]4c4ccoc4)[C@]3(C)[C@H](O)C[C@@H]12 [NIMBOCINOL] | > 20 µM | > 20 µM | > 20 µM | > 20 µM | > 20 µM |
| CC(=O)O[C@@H]1C[C@H]2C(C)(C)C(=O)C=C[C@]2(C)[C@H]2CC[C@]3(C)C(=CC(=O)[C@@H]3c3ccoc3)[C@@]21C [17-EPIAZADIRADIONE] | > 20 µM | > 20 µM | > 20 µM | 12.6 µM | > 20 µM |
| CCC(C)C(=O)O[C@H]1C[C@@H](OC(C)=O)[C@@]2(C)CO[C@H]3[C@H]4O[C@@H]5C[C@@H](c6ccoc6)C(C)=C5[C@@]4(C)[C@H](CC(=O)OC)[C@]1(C)[C@@H]32 (some centres undefined) | > 20 µM | > 20 µM | > 20 µM | 17.1 µM | > 20 µM |
| C/C=C(\C)C(=O)O[C@@H]1C[C@H](O)[C@]23CO[C@H](C(=O)OC)[C@H]2[C@](C)([C@]24O[C@@]2(C)[C@H]2C[C@@H]4O[C@@H]4OC=C[C@@]42O)[C@H](O)[C@@H]2OC[C@@]1(C(=O)OC)[C@H]23 [AZADIRACHTIN B] | > 20 µM | > 20 µM | > 20 µM | > 20 µM | > 20 µM |
| CC(=O)O[C@@H]1C[C@H]2C(C)(C)C(=O)C=C[C@]2(C)[C@H]2CC[C@@]3(C)CC(=O)C=C3[C@@]21C [DESFURANOAZADIRADIONE] | > 20 µM | > 20 µM | > 20 µM | 19.8 µM | > 20 µM |
| CC(=O)O[C@@H]1C[C@H]2C(C)(C)C(=O)C=C[C@]2(C)[C@H]2CC[C@@]3(C)[C@H](c4ccoc4)OC(=O)[C@H]4O[C@]43[C@@]21C [GEDUNIN] | 16.9 µM | 8.3 µM | > 20 µM | 5.9 µM | > 20 µM |
| COC(=O)C[C@H]1[C@]2(C)C3=C(C)[C@H](c4ccoc4)C[C@H]3O[C@@H]2[C@H](OC(C)=O)[C@@H]2[C@]1(C)C(=O)C=C[C@@]2(C)O | > 20 µM | > 20 µM | > 20 µM | > 20 µM | > 20 µM |
| CC(=O)O[C@@H]1C[C@H]2C(C)(C)C(=O)C=C[C@]2(C)[C@H]2CC[C@]3(C)C(=CC[C@H]3[C@H]3COC(=O)C3)[C@@]21C | > 20 µM | > 20 µM | > 20 µM | > 20 µM | > 20 µM |

| Compound | IC50 [1] | IC50 [2] | IC50 [3] | IC50 [4] | IC50 [5] |
| --- | --- | --- | --- | --- | --- |
| COC(=O)C[C@H]1[C@]2(C)C3=C(C)[C@H](c4ccoc4)C[C@H]3O[C@@H]2[C@H](OC(C)=O)[C@@H]2[C@]1(C)C(=O)C=C[C@@]2(C)C(=O)OC [NIMBIN] | > 20 µM | > 20 µM | > 20 µM | – | 15.9 µM |
| CC(=O)O[C@@H]1C[C@H]2C(C)(C)C(=O)C=C[C@]2(C)[C@H]2CC[C@]3(C)C(=CC(=O)[C@]3(O)c3ccoc3)[C@@]21C | > 20 µM | > 20 µM | > 20 µM | > 20 µM | 19.1 µM |
| CC(=O)O[C@@H]1C[C@H]2C(C)(C)C(=O)C=C[C@]2(C)[C@H]2CC[C@@]3(C)C(c4ccoc4)=C(O)C(=O)[C@H]3[C@@]21C | > 20 µM | > 20 µM | > 20 µM | > 20 µM | > 20 µM |
| CC1(C)C(=O)C=C[C@]2(C)[C@H]3CC[C@@]4(C)[C@H](c5ccoc5)OC(=O)[C@H]5O[C@]54[C@]3(C)[C@H](O)C[C@@H]12 [DEACETYLGEDUNIN] | 16.9 µM | 12 µM | > 20 µM | > 20 µM | > 20 µM |
| CC(=O)O[C@H]1C[C@@H](OC(C)=O)[C@@]2(C)CO[C@@H]3[C@@H](O)[C@@]4(C)C5=CC[C@@H](c6ccoc6)[C@]5(C)CC[C@@H]4[C@]1(C)[C@@H]32 | 14.8 µM | > 20 µM | > 20 µM | 15.3 µM | > 20 µM |
| C/C=C(/C)C(=O)O[C@H]1C[C@@H](O)[C@@]2(C)CO[C@H]3[C@H]4O[C@@H]5C[C@@H](c6ccoc6)C(C)=C5[C@@]4(C)[C@H](CC(=O)OC)[C@]1(C)[C@@H]32 | > 20 µM | > 20 µM | > 20 µM | > 20 µM | > 20 µM |
| CC1(C)C(=O)C=C[C@]2(C)[C@H]3CC[C@]4(C)C(=CC(=O)O[C@@]4(O)c4ccoc4)[C@]3(C)[C@H](O)C[C@@H]12 | > 20 µM | > 20 µM | > 20 µM | > 20 µM | > 20 µM |
| COC(=O)C[C@H]1[C@]2(C)C3=C(C)[C@H](c4ccoc4)C[C@H]3O[C@@H]2[C@H](O)[C@@H]2[C@]1(C)C(=O)C=C[C@@]2(C)C(=O)OC [DEACETYLNIMBIN] | > 20 µM | > 20 µM | > 20 µM | 11.6 µM | > 20 µM |
| CC(=O)O[C@@H]1C[C@H]2C(C)(C)C(=O)C=C[C@]2(C)[C@H]2CC[C@@]3(C)OC(=O)C=C3[C@@]21C | > 20 µM | > 20 µM | > 20 µM | > 20 µM | > 20 µM |
| CC(=O)O[C@@H]1C[C@H]2C(C)(C)C(=O)C=C[C@]2(C)[C@H]2CC[C@]3(C)C(=CC(=O)[C@H]3c3ccoc3)[C@@]21C [AZADIRADIONE] | > 20 µM | 15.9 µM | > 20 µM | 14.7 µM | > 20 µM |
| C/C=C(/C)C(=O)O[C@H]1C[C@@H](OC(C)=O)[C@@]2(C)CO[C@H]3[C@H]4O[C@@H]5C[C@@H](c6ccoc6)C(C)=C5[C@@]4(C)[C@H](CC(=O)OC)[C@]1(C)[C@@H]32 [SALANNIN] | > 20 µM | > 20 µM | > 20 µM | > 20 µM | > 20 µM |
| CCC(C)C(=O)O[C@H]1C[C@@H](OC(C)=O)[C@@]2(C(=O)OC)CO[C@H]3[C@@H](O)[C@@](C)([C@]45O[C@@]4(C)C4CC5O[C@@H]5C[C@H](OC)C[C@]45O)[C@@H]4[C@@H](C(=O)OC)OC[C@@]14[C@@H]32 (some centres undefined) [VEPAOL] | > 20 µM | > 20 µM | > 20 µM | > 20 µM | > 20 µM |
| CC1(C)C(=O)C=C[C@]2(C)[C@H]3CC[C@]4(C)C(=CC(=O)[C@H]4c4ccoc4)[C@]3(C)[C@H](OC(=O)c3ccccc3)C[C@@H]12 | > 20 µM | > 20 µM | > 20 µM | 5.3 µM | 4 µM |
| CC=C(C)C(=O)O[C@H]1C[C@@H](OC(C)=O)[C@@]2(C(=O)OC)CO[C@H]3[C@H]4O[C@@H]5C6C[C@@H](O[C@@H]7OC=C[C@]67O)[C@]5(O)[C@@]4(C)[C@@H]4[C@@](OC)(C(=O)OC)OC[C@@]14[C@@H]32 | > 20 µM | > 20 µM | > 20 µM | > 20 µM | > 20 µM |
| CC(=O)O[C@@H]1C[C@H]2C(C)(C)C(=O)C=C[C@]2(C)[C@H]2CC[C@]3(C)C(=CC(=O)[C@@]3(O)c3ccoc3)[C@@]21C [17-HYDROXYAZADIRADIONE] | > 20 µM | > 20 µM | > 20 µM | 12.4 µM | > 20 µM |
